VIM-2 inh: blocks Pseudomonas aeruginosa VIM-2 metallo-beta-lactamase; purified VIM-2, nitrocefin hydrolysis, epi-absorbance fluorescence; inhibition, % at 5.6 µM; actives 0.89% (n = 290,000);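 active means inhibition above the mean of all tested compounds plus 3 SD, cutoff set per screening run, cut at about 7.5% in these data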;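 further: red hydrolysis product quenches plate fluorescence so inhibitors raise well fluorescence; 0% = enzyme with DMSO and 100% = DMSO without enzyme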
NALP1 inh: blocks the NALP1 inflammasome reconstituted in yeast; S. cerevisiae NALP1/ASC/caspase-1 growth, X-gal OD620, 72 h; inhibition, % at 10 µM; actives 0.61% (n = 280,000); AID 2071; in the data active means inhibition mostly above about 24%, no sharp cut-off; inactive means mostly below about 32%
SUMO HTRF inh: SUMOylation inhibition | actives 0.36% (n = 290,000) | AID 2006 | inhibition, % at 35 µM | P63279 | HTRF SUMOylation assay, SAE1/SAE2 + UBC9, in vitro; in the data active means inhibition above about 50%, passing the limit was not always enough
Target sequence (P63279 whole entry, looked up): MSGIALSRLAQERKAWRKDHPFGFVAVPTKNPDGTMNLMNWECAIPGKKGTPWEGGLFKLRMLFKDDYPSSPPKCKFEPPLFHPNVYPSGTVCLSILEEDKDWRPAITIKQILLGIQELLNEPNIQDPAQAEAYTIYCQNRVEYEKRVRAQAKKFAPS
FID counter: fluorescent intercalator displacement, NS3 helicase counter-screen; AID 1845; DNA fluorescent intercalator displacement, fluorescence; actives 0.17% (n = 290,000); inhibition, % at 7.9 µM; in the data active means inhibition above about 37%;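 further: 0% = vehicle and 100% = reference compound; higher means more ethidium bromide displaced from hairpin DNA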
IMP-1 inh-1: blocks Pseudomonas aeruginosa IMP-1 metallo-beta-lactamase; inhibition, % at 5.6 µM; AID 1556; actives 0.45% (n = 290,000); purified IMP-1, nitrocefin hydrolysis, epi-absorbance fluorescence;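 active means inhibition above the mean plus 3 SD of all compounds in the same screening run, cut at about 4.5% in these data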;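 further: 0% = IMP-1 with DMSO and 100% = DMSO wells lacking enzyme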
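System: purified recombinant IMP-1 beta-lactamase. Medium: Zinc- and detergent-supplemented HEPES buffer, pH 7.1. Compound: one 5.6 µM dose […]. Schedule: 15 min preincubation plus 25 min reaction at 25 °C. Technique: Epi-absorbance fluorescence, 480 nm excitation, 530 nm emission.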
SUMO Mot1 rescue: SUMOylation pathway inhibition by Mot1-301 growth rescue. S. cerevisiae Mot1-301 growth rescue, ATP luminescence, 38.5C; percent above DMSO median, 100 means doubled. growth rescue, % at 18.8 µM. actives 1% (n = 320,000). AID 2716;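 active means every valid replicate shows activation above 250% relative to neutral control wells; inactive means the rest, any valid replicate at or below 250%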;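 further: OY570 slx delta 5 strain wells were the positive control but not used for scaling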
IMP-1 inh-2: selectivity counter-screen for VIM-2 inhibitors: IMP-1 metallo-beta-lactamase inhibitors | shares compounds with VIM-2 inh | purified IMP-1, nitrocefin hydrolysis, epi-absorbance fluorescence | inhibition, % at 5.6 µM | 1,300 tested, under 10 active | AID 1856; call rule not given here;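 further: 0% = enzyme with vehicle and 100% = vehicle without enzyme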
VIM-2 FRET ctr: inhibits VIM-2 in FRET assay to exclude epi-absorbance artifacts; shares compounds with VIM-2 inh; purified VIM-2, CCF2 FRET substrate hydrolysis; inhibition, % at 5.6 µM; actives 23% (n = 1,300);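 active means inhibition above the mean of all tested compounds plus 3 SD, cut at about 19% in these data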;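 further: 0% = VIM-2 plus DMSO and 100% = no enzyme wells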
TEM-1 inh: TEM-1 inhibition, counter-screen for VIM-2 inhibitors. shares compounds with VIM-2 inh. Purified TEM-1, nitrocefin hydrolysis, epi-absorbance fluorescence. inhibition, % at 5.6 µM. actives 3% (n = 1,300). AID 1866;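 active means inhibition above that campaign's mean inhibition plus 3 SD, cut at about 0.46% in these data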;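 further: 0% = TEM-1 with DMSO and 100% = TEM-1 with 100 µM potassium clavulanate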
Target sequence (P62593 whole entry, looked up): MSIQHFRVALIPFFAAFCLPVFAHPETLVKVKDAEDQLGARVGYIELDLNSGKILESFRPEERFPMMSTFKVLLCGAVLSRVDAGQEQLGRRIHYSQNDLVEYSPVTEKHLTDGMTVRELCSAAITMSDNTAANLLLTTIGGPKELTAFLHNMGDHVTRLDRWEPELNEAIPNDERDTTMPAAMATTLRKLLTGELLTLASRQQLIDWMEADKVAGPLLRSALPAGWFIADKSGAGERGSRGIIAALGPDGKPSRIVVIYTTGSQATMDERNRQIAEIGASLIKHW
VIM-2 inh conf: confirmation of P. aeruginosa VIM-2 metallo-beta-lactamase inhibitors; shares compounds with VIM-2 inh; purified VIM-2, nitrocefin hydrolysis, epi-absorbance; inhibition, % at 5.6 µM; actives 96% (n = 1,300); AID 2187;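 active means inhibition of the VIM-2 beta-lactamase enzyme above about 11% from the earlier first-round screen, limit read from the data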;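 further: 0% = VIM-2 with DMSO and 100% = buffer wells without enzyme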
Starred values were filed as active, the others as inactive. An excerpt weighted towards active compounds, which were near 2.9% of everything screened.

How did Cc1sc2ncnc(Oc3ccc(-n4ccnc4)cc3)c2c1C do in these assays?
VIM-2 inh: 74*; NALP1 inh: 23; SUMO HTRF inh: 19; FID counter: -22; IMP-1 inh-1: -2; SUMO Mot1 rescue: 3; IMP-1 inh-2: -2; VIM-2 FRET ctr: -7; TEM-1 inh: -5; VIM-2 inh conf: 85*

Results for NNC(=S)Nc1cccc(-c2n[nH]c(=S)o2)c1 ?
VIM-2 inh: 15*; SUMO HTRF inh: 14; FID counter: -25; IMP-1 inh-1: -2; SUMO Mot1 rescue: -6; IMP-1 inh-2: -4; VIM-2 FRET ctr: 18*; TEM-1 inh: -9; VIM-2 inh conf: 9.2*

How did CCCc1cc(=O)oc2c3c(cc(OCC(=O)NCCCn4ccnc4)c12)OC(C)(C)CC3 do in these assays?
VIM-2 inh: 17*; NALP1 inh: 3; SUMO HTRF inh: 39; FID counter: 19; IMP-1 inh-1: 0; SUMO Mot1 rescue: 412*; IMP-1 inh-2: -3; VIM-2 FRET ctr: -16; TEM-1 inh: -4; VIM-2 inh conf: 28*

Results for CC(=O)N/N=C/c1cc(C(C)(C)C)cc(/C=N/NC(C)=O)c1O ?
VIM-2 inh: 39*; NALP1 inh: -35; SUMO HTRF inh: 34; FID counter: -14; IMP-1 inh-1: 1; SUMO Mot1 rescue: -1; IMP-1 inh-2: 2; VIM-2 FRET ctr: 10; TEM-1 inh: -4; VIM-2 inh conf: 55*

How did Cc1c(Cl)c(-c2n[nH]c(=S)n2-c2ccccc2)nn1C do in these assays?
VIM-2 inh: 19*; NALP1 inh: 13; SUMO HTRF inh: 7; FID counter: -17; IMP-1 inh-1: -5; SUMO Mot1 rescue: -20; IMP-1 inh-2: -3; VIM-2 FRET ctr: 44*; TEM-1 inh: -8; VIM-2 inh conf: 27*

How did COc1ccc(NC(=O)C2CCCN2S(=O)(=O)c2cccs2)c([N+](=O)[O-])c1 (centres undefined) do in these assays?
SUMO Mot1 rescue: 211

What do the screens show for `CCOC(=O)c1csc(NNC=O)n1`?
VIM-2 inh: 2; NALP1 inh: 10; SUMO HTRF inh: 20; FID counter: -3; IMP-1 inh-1: -2; SUMO Mot1 rescue: -9

How did O=C(O)CCCC(=O)Nc1nc(-c2ccc(F)cc2)cs1 do in these assays?
VIM-2 inh: -4; NALP1 inh: 12; SUMO HTRF inh: -5; FID counter: -8; IMP-1 inh-1: -4; SUMO Mot1 rescue: -8

Results for Cc1ccc2oc(=O)c3cc(C(=O)NCCCN4CCN(C)CC4)sc3c2c1 ?
VIM-2 inh: 13*; NALP1 inh: 13; SUMO HTRF inh: 16; FID counter: 25; IMP-1 inh-1: -2; SUMO Mot1 rescue: 27; IMP-1 inh-2: -2; VIM-2 FRET ctr: 0; TEM-1 inh: -9; VIM-2 inh conf: 20*

Results for COc1ccc(/C=N/NC(=O)c2cccnc2)cc1CN1CCOCC1 ?
VIM-2 inh: 0; NALP1 inh: 15; SUMO HTRF inh: 24; FID counter: -7; IMP-1 inh-1: -1; SUMO Mot1 rescue: -19

Results for CN(CC(=O)Nc1cccc(F)c1)C(=O)CNS(=O)(=O)c1ccc(N(C)C)c([N+](=O)[O-])c1 ?
SUMO Mot1 rescue: -23

How did Cc1nnc2ccc(-c3cccc(NC(=O)c4ccco4)c3)nn12 do in these assays?
VIM-2 inh: 15*; NALP1 inh: 5; SUMO HTRF inh: 4; FID counter: -1; IMP-1 inh-1: -1; SUMO Mot1 rescue: -27; IMP-1 inh-2: -2; VIM-2 FRET ctr: 1; TEM-1 inh: -8; VIM-2 inh conf: 25*

What do the screens show for `O=C(/C=C/c1ccoc1)c1ccccc1O`?
VIM-2 inh: -3; NALP1 inh: 20; SUMO HTRF inh: 21; FID counter: -1; IMP-1 inh-1: -3; SUMO Mot1 rescue: 21

Results for Cc1cc(=S)c2ccccc2[nH]1 ?
VIM-2 inh: 60*; SUMO HTRF inh: -19; FID counter: -12; IMP-1 inh-1: -2; SUMO Mot1 rescue: -5; IMP-1 inh-2: -3; VIM-2 FRET ctr: 2; TEM-1 inh: -6; VIM-2 inh conf: 57*

What do the screens show for `Cc1nnc2c(N3CCN(C(=O)c4ccco4)CC3)nc3ccccc3n12`?
VIM-2 inh: 13*; NALP1 inh: 6; FID counter: -34; IMP-1 inh-1: -3; SUMO Mot1 rescue: 8; IMP-1 inh-2: -4; VIM-2 FRET ctr: -1; TEM-1 inh: -7; VIM-2 inh conf: 19*

What do the screens show for `CCOc1ccc(C(=O)Nc2ccc3c(c2)OCCO3)cc1OC`?
VIM-2 inh: 0; NALP1 inh: 26; SUMO HTRF inh: 23; FID counter: -11; IMP-1 inh-1: -3; SUMO Mot1 rescue: -13

Results for Cc1cccc(-c2n[nH]c(=S)n2-c2ccccc2)c1[N+](=O)[O-] ?
VIM-2 inh: 34*; NALP1 inh: -6; SUMO HTRF inh: 9; FID counter: 0; IMP-1 inh-1: -2; SUMO Mot1 rescue: -6; IMP-1 inh-2: -2; VIM-2 FRET ctr: 62*; TEM-1 inh: -7; VIM-2 inh conf: 44*

What do the screens show for `O=C(NCc1ccco1)c1ccc(N2CCOCC2)c([N+](=O)[O-])c1`?
VIM-2 inh: -3; NALP1 inh: 4; SUMO HTRF inh: 12; FID counter: -1; IMP-1 inh-1: -4; SUMO Mot1 rescue: 11

What do the screens show for `COc1cccc2cc(C(=O)NCc3ccc(Cl)cc3)c(=N)oc12`?
VIM-2 inh: -1; NALP1 inh: 25; SUMO HTRF inh: 22; FID counter: -1; IMP-1 inh-1: -1; SUMO Mot1 rescue: -5

Results for CC1(C)CC(C)(c2ccc(O)cc2O)N(c2ccc3ccccc3c2)C(=S)N1 (centres undefined) ?
VIM-2 inh: -1; NALP1 inh: 21; SUMO HTRF inh: -9; FID counter: -20; IMP-1 inh-1: -3; SUMO Mot1 rescue: 55

How did Cc1cccc(NC(=O)COc2ccc(-c3nn(C)c(=O)c4ccccc34)cc2)c1 do in these assays?
VIM-2 inh: 16*; NALP1 inh: 24; SUMO HTRF inh: 0; FID counter: -41; IMP-1 inh-1: -2; SUMO Mot1 rescue: 8; IMP-1 inh-2: -3; VIM-2 FRET ctr: 0; TEM-1 inh: -7; VIM-2 inh conf: 18*
